Only some compounds are listed: those with a hit (about 2.5% of all), similar ones and a draw of the others.
NTR1 ag: activates human neurotensin receptor 1. P30989. NTR1-U2OS beta-arrestin-GFP spot imaging, agonist mode. activation, % at 20 µM. 330,000 tested, 0.17% active;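 active = activation at or above 40% of the spot to cytoplasm intensity ratio, with at least 20 cells analyzed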;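 note: 0% = DMSO without peptide and 100% = 100 nM NTR1 peptide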
Target sequence (P30989 whole entry, looked up): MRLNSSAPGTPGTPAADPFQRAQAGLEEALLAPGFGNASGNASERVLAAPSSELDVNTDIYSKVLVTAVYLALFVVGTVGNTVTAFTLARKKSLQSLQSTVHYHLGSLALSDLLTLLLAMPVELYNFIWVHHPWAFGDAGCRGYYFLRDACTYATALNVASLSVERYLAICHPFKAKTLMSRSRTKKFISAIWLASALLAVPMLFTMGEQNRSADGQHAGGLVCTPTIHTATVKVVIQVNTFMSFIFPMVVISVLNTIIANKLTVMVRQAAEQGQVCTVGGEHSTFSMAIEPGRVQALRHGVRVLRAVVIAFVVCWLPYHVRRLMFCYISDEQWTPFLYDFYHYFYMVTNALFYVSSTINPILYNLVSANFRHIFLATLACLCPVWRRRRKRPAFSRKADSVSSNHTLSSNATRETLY
MC4R antag cAMP: antagonists of human melanocortin 4 receptor (MC4R); P32245; MC4R-expressing cells, MTII-stimulated cAMP, LANCE TR-FRET; inhibition, % at 6.5 µM; 360,000 tested, 0.48% active;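 active = inhibition above its plate's cutoff, the mean of tested wells on that plate plus 3 SD, cut at about 29% in these data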;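 note: 0% = Melanotan II alone and 100% = Melanotan II plus saturating MCL0020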
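Material: U2OS-MC4R stable cell line | Reagent: Melanotan II challenge after compound preincubation | Doses: One concentration, 6.5 µM nominal | Incubation: 30-min compound preincubation, 1-h Melanotan II challenge, 1-h detection, room temperature | Signal: TR-FRET cAMP assay | Replicates: One well per compound, no replicates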
Rev-erbA mod: Rev-erb alpha (human) modulation | Rev-erbα–FITC-DNA binding, fluorescence polarization, 90 min | AID 1259318 | P20393 | activity, % at 10 µM | 370,000 tested, 0.79% active;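 active = activity above about 14%, limit read from the data; passing the limit was not always enough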;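 note: 0% = DMSO wells with 35 nM protein and 100% = DMSO wells with 750 nM protein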
MC4R ag barr: activates human MC4R beta-arrestin recruitment. activation, % at 8.9 µM. 360,000 tested, 0.98% active. P32245. AID 540308. U2OS MC4R beta-arrestin complementation, luminescence; percent of melanotan II response, DMSO zero;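 active = activation above a per-plate cutoff, the mean activation of sample wells on that plate plus 3 SD, cut at about 8% in these data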
PG9 Ab binder: PG9 antibody binding by small molecule. TR-FRET gp120-PG9 antibody binding. inhibition, % at 6.7 µM. 360,000 tested, 0.43% active; in the data active = inhibition above about 8.5%
cAMP nonselect: U2OS forskolin cAMP inhibition counter-screen; shares compounds with MC4R antag cAMP; parental U2OS, LANCE TR-FRET; inhibition, % at 6.5 µM; 1,600 tested, 26% active; AID 602193;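 active = mean inhibition over triplicates above the low-control well mean plus 3 SD, set per campaign, cut at about 13% in these data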;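 note: signal is single emission at 671 nm which falls as cellular cAMP rises; 0% = forskolin-stimulated wells and 100% = buffer without forskolin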
MC4R cAMP antag: human MC4R cAMP antagonism confirmation. shares compounds with MC4R antag cAMP. MC4R-expressing cells, MTII-stimulated cAMP, TR-FRET. inhibition, % at 6.5 µM. 1,600 tested, 27% active. AID 602195; in the data active = inhibition above about 29%;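 note: 0% = agonist stimulated wells alone and 100% = agonist stimulated wells plus saturating reference antagonist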
Numbers without * were called inactive.

How did CCCCn1c(=O)[nH]c(=O)c2c1nc(-c1ccc(OC(F)F)c(OC)c1)n2C do in these assays?
NTR1 ag: 7; MC4R antag cAMP: 3; Rev-erbA mod: 6; MC4R ag barr: 0; PG9 Ab binder: 0

Results for O=C(c1cc(-c2cccc(O)c2)on1)N1CCCC1 ?
NTR1 ag: -1; MC4R antag cAMP: 31*; Rev-erbA mod: -4; MC4R ag barr: -1; PG9 Ab binder: -2; cAMP nonselect: 0; MC4R cAMP antag: 1

What do the screens show for `COc1cccc(-c2nnc(-c3ccc(C(F)(F)F)cc3)o2)c1`?
NTR1 ag: 0; MC4R antag cAMP: 14; Rev-erbA mod: 1; MC4R ag barr: 6; PG9 Ab binder: 1

Results for COC(=O)c1c(NC(=O)c2ccc(C(=O)c3ccccc3)cc2)sc2c1CC(C)(C)NC2(C)C ?
MC4R antag cAMP: 7; Rev-erbA mod: -7; MC4R ag barr: -1; PG9 Ab binder: -1

How did CN1CCc2c(sc(/N=C/c3cc(Cl)ccc3O)c2C#N)C1 do in these assays?
NTR1 ag: 1; MC4R antag cAMP: 39*; Rev-erbA mod: 0; MC4R ag barr: -1; PG9 Ab binder: -2; cAMP nonselect: 1; MC4R cAMP antag: 4

Results for CCc1nc2ccc(C(=O)NCc3ccc4c(c3)OCO4)cn2c1N(CCC(C)C)CCN(C)C ?
MC4R antag cAMP: 31*; Rev-erbA mod: -2; MC4R ag barr: -1; PG9 Ab binder: -1; cAMP nonselect: 1; MC4R cAMP antag: 47*

Results for O=C([C@@H]1C[C@H]1c1ccccc1)N1CC[C@H]2[C@H](CCCN2Cc2cc(F)cc(F)c2)C1 ?
Rev-erbA mod: 0

What do the screens show for `COCCCNC(=O)C[C@H]1C[C@@]2(C(=O)OC)C(=C[C@H](C3CCCC3)O[C@@H]2C)N(Cc2ccccc2)C1=O`?
Rev-erbA mod: 5; PG9 Ab binder: 3

Results for CC(=O)NCC(c1cccs1)S(=O)(=O)c1ccc(F)cc1 (stereo unspecified) ?
NTR1 ag: -1; MC4R antag cAMP: 33*; Rev-erbA mod: -6; MC4R ag barr: 1; PG9 Ab binder: 1; cAMP nonselect: 5; MC4R cAMP antag: 6

How did O=C(NC(=S)Nc1cccc([N+](=O)[O-])c1)c1ccco1 do in these assays?
NTR1 ag: -1; MC4R antag cAMP: -3; Rev-erbA mod: -4; MC4R ag barr: 1; PG9 Ab binder: -1

Results for CCC(=O)Nc1nn(C)c2nc3c(C)cccc3cc12 ?
NTR1 ag: 2; MC4R antag cAMP: -14; Rev-erbA mod: -5; MC4R ag barr: -1; PG9 Ab binder: -5

How did O=C(NCc1ccc2c(c1)OCO2)c1nc(Cn2ccc([N+](=O)[O-])n2)no1 do in these assays?
NTR1 ag: 2; MC4R antag cAMP: 31*; Rev-erbA mod: 5; MC4R ag barr: -1; PG9 Ab binder: -1; cAMP nonselect: -2; MC4R cAMP antag: -7

Results for CC(OC(=O)c1ccc(S(C)(=O)=O)c([N+](=O)[O-])c1)C(=O)NC1C2CC3CC(C2)CC1C3 (stereo unspecified) ?
MC4R antag cAMP: 29*; Rev-erbA mod: -7; MC4R ag barr: -2; PG9 Ab binder: 1; cAMP nonselect: 8; MC4R cAMP antag: 21

How did Cc1ccccc1CS(=O)(=O)c1ncc(Cl)c(C(=O)Nc2ccc(F)cc2)n1 do in these assays?
NTR1 ag: -1; MC4R antag cAMP: 42*; Rev-erbA mod: 3; MC4R ag barr: -3; PG9 Ab binder: 0; cAMP nonselect: 29*; MC4R cAMP antag: 26

Results for COc1ccc(-n2c(CN3CCC(C)CC3)nc3ccc([N+](=O)[O-])cc3c2=O)c(OC)c1 ?
NTR1 ag: 1; MC4R antag cAMP: 34*; Rev-erbA mod: -5; MC4R ag barr: 0; PG9 Ab binder: 0; cAMP nonselect: 0; MC4R cAMP antag: -9

What do the screens show for `CCCC[C@H]1C2CC(OC(=O)NCc3ccc(Cl)cc3)C(C2)[C@H]2CCCCN21` (stereo partly specified)?
Rev-erbA mod: -3

What do the screens show for `N#Cc1ccc(/C=C/C(=O)c2ccco2)cc1`?
NTR1 ag: 14; MC4R antag cAMP: 31*; Rev-erbA mod: -2; MC4R ag barr: -1; PG9 Ab binder: -1; cAMP nonselect: -2; MC4R cAMP antag: 8

What do the screens show for `COC(=O)C1=C(C)N(Cc2cccc(C(F)(F)F)c2)C(=NCc2cc(OC)c(OC)c(OC)c2)NC1c1ccccc1C(F)(F)F` (stereo unspecified)?
Rev-erbA mod: 2; PG9 Ab binder: -2

What do the screens show for `CCc1nc(SCC(=O)Nc2cc(C)on2)n[nH]1`?
NTR1 ag: -2; MC4R antag cAMP: 8; Rev-erbA mod: -4; MC4R ag barr: -1; PG9 Ab binder: 0

Results for CCOC(=O)C1=C(c2ccccc2)NC(=O)NC1c1ccc(OC)c(OC)c1 (stereo unspecified) ?
NTR1 ag: 0; MC4R antag cAMP: 33*; Rev-erbA mod: -3; MC4R ag barr: 0; PG9 Ab binder: -1; cAMP nonselect: -1; MC4R cAMP antag: -7

Results for CCOC(=O)c1c(NC(=O)COC(=O)CNC(=O)c2ccc(Cl)cc2Cl)sc(C(=O)N(C)C)c1C ?
NTR1 ag: 1; MC4R antag cAMP: 31*; Rev-erbA mod: 8; MC4R ag barr: -1; PG9 Ab binder: -1; cAMP nonselect: 6; MC4R cAMP antag: 8

How did CCCCN1CC(N2CCCC2)CS1(=O)=O (stereo unspecified) do in these assays?
Rev-erbA mod: 10; PG9 Ab binder: -1

Results for C=C[C@H]1CN2CC[C@@H]1C[C@@H]2[C@H](O)c1ccnc2ccc(OC)cc12 ?
Rev-erbA mod: 3

What do the screens show for `Cc1ccc(-c2c(CC(=O)O)c(C)nc3sc4c(c23)CCCC4)cc1`?
NTR1 ag: 1; MC4R antag cAMP: 29*; Rev-erbA mod: 5; MC4R ag barr: -1; PG9 Ab binder: 0; cAMP nonselect: 2; MC4R cAMP antag: -1

What do the screens show for `O=C(O)c1cnn(-c2nc(-c3ccc(Cl)cc3)cs2)c1C(F)(F)F`?
NTR1 ag: 3; MC4R antag cAMP: 31*; Rev-erbA mod: -5; MC4R ag barr: -1; PG9 Ab binder: 6; cAMP nonselect: 4; MC4R cAMP antag: 18

How did Cc1csc(CN(C)C(=O)CC2C(=O)NCCN2Cc2ccc(-c3ccccc3)cc2)n1 (stereo unspecified) do in these assays?
NTR1 ag: 0; MC4R antag cAMP: 29*; Rev-erbA mod: 1; MC4R ag barr: 1; PG9 Ab binder: -3; cAMP nonselect: -2; MC4R cAMP antag: 3

How did COc1ccc(CNC(=O)c2oc3ccc(S(=O)(=O)N4CCOCC4)cc3c2C)cc1 do in these assays?
NTR1 ag: -1; MC4R antag cAMP: 32*; Rev-erbA mod: -1; MC4R ag barr: 1; PG9 Ab binder: -3; cAMP nonselect: -1; MC4R cAMP antag: 4

What do the screens show for `COC(=O)[C@]12C[C@H](CC(=O)N3CCOCC3)C(=O)N(Cc3ccccc3)C1=C[C@H](C(C)(C)C)O[C@@H]2C`?
Rev-erbA mod: -5; PG9 Ab binder: -1
